Data on 71 molecules can be found in ChEMBL document CHEMBL4513216, “Probing the Open Global Health Chemical Diversity Library for Multistage-Active Starting Points for Next-Generation Antimalarials” (ACS Infect Dis, 2020).

The nature of the data set: Toxicity liver stage against HepG2, at 10uM. The arrangement: test concentration 10 uM, cell line HepG2-A16-CD81EGFP. The settings on record: human, HepG2-A16-CD81EGFP cells; read-out: INHIBITION
In kind it is cell-based. The method, boiled down:
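Uninfected HepG2-A16-CD81EGFP cells, 3 × 10^3 per well, 1536-well, plated on prespotted compound at 10 μM final, parasite-free screening media added to match infected plates; puromycin 10 μM positive, DMSO 0.5% negative; run in parallel with 48 h PbLuc assay at 37 °C, 5% CO2; viability by CellTiter-Glo luminescence, normalized to controls.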
Take `CC1(C)CNC(=O)CN(C(=O)CCc2ccccc2)C1`: the cytotoxicity at 10 µM is -8.57%.
The figure for `O=C1CN(S(=O)(=O)CC(F)(F)F)CC(O)CN1CCCc1ccccc1` (stereo unspecified) is -7.99%; for `O=C(Nc1cnc(Oc2ccccc2F)nc1)C1CC1` it is 0.0701%.
Consider `COc1ccc(C(C)N(C)Cc2c(C(C)C)[nH]c3ncccc23)cc1` (stereo unspecified), for which the cytotoxicity at 10 µM is -7.99%.
The result for `Cc1nc(C2CCCN2C(=O)c2ccccc2)ncc1C(N)=O` (stereo unspecified) reads -1.47%.
Turning to `CN(Cc1ccc2c(c1)OCO2)Cc1cscn1`, the cytotoxicity at 10 µM is -11.1%.
The result for `CS(=O)(=O)NCCC(=O)Nc1ccccc1N1CCc2ccccc21` reads 11.9%.
Take `Cc1ccc(C(=O)NCCCN(C)S(C)(=O)=O)c(=O)[nH]1`: the cytotoxicity at 10 µM is -5.89%.
For `COc1cc(CN(C)C(=O)NCc2ccccn2)ccc1SC`, the cytotoxicity at 10 µM was -8.42%.
The figure for `CCC(CC)c1cc(CNC(=O)N2CCC(CO)CC2)on1` is 3.76%; for `CCc1nc(CN2CCCN(c3cnc4ccccc4n3)CC2)no1` it is 22%; for `O=C(c1ccc2[nH]ccc2c1)N1CCCCC1c1nc[nH]n1` (stereo unspecified) it is -9.04%.
Take `Cc1nc2n(n1)CC(NCC(=O)NCCC1=CCCCC1)CC2` (stereo unspecified): the cytotoxicity at 10 µM is -9.36%.
Turning to `CC(NCC1CCN(CCO)CC1)c1cccc(Cl)c1` (stereo unspecified), the cytotoxicity at 10 µM is -12.5%.
As for `O=C(NCc1cccc(F)c1)Nc1ccn(CCN2CCOCC2)n1`, the cytotoxicity at 10 µM was -8.45%.
The result for `CC(NCCN1CCC(N(C)C)CC1)c1ccc(F)cc1N(C)C` (stereo unspecified) reads -13%; that for `CCCc1nn(Cc2ccc(Br)s2)c(=O)o1`, 3.81%; that for `COc1ccc(C(C)N2CCC(CO)CC2)cc1Cl` (stereo unspecified), -51.1%.
The result for `Cc1cccc(C(=O)N2CCN(S(C)(=O)=O)[C@@H](C)C2)c1C` reads 3.46%; that for `CC(C)O[C@@H]1CC[C@H]2[C@H]1OCCN2C(=O)c1nn(C)c2ccccc12`, -0.824%; that for `c1ccc(CN2C[C@@H]3OCCN(c4cccnc4)[C@@H]3C2)nc1`, -72.8%.
The result for `COCCC1COC2(CCN(C(=O)c3ccccc3)CC2)C1` (stereo unspecified) reads -87.5%.
As to `Cc1nc(NCC2CC2)nc2c1COCC21CCN(CC(=O)N(C)C)C1` (stereo unspecified), the cytotoxicity at 10 µM was -78.5%.
Turning to `COCCO[C@H]1CCN(C(=O)c2ccsc2)[C@H]1Cc1ccncc1`, the cytotoxicity at 10 µM is -75.4%.
Consider `Cc1noc(C)c1CN1CC[C@H]2C[C@H](c3nccs3)O[C@@H]2C1`, for which the cytotoxicity at 10 µM was -70.7%.
The figure for `c1ccc(CO[C@H]2CC[C@H]3[C@H]2OCCN3CCN2CCCCC2)nc1` is -7.16%.
As to `CO[C@@H]1CO[C@@]2(CCCN(S(=O)(=O)c3ccccc3)C2)C1`, the cytotoxicity at 10 µM was -79.8%.
The figure for `CC1=N[C@@]2(CC[C@@H]3CN(S(=O)(=O)CC(C)C)C[C@@H]32)C(=O)N1CC(C)C` is -1.34%; for `CS(=O)(=O)N1CCC(c2nnc3ccc(C(=O)N4CCCC4)cn23)C1` (stereo unspecified) it is 1.47%; for `COCCN(C)C(C(=O)O)c1ccc(F)c(Cl)c1` (stereo unspecified) it is 12.2%.
The figure for `CN(CCO)C[C@@H]1CN(C(=O)Cc2ccc3ccccc3c2)C[C@@H]1CO` is -1.96%; for `CCN(Cc1noc(C)n1)C(=O)C(c1cccc(C)c1)N(C)C` (stereo unspecified) it is -1.34%; for `CN(CCc1ccccc1)Cc1cc(C(=O)N2CCSCC2)no1` it is 3.88%.
For `COc1ccc2c(CN3CCCN(Cc4ccncc4)CC3)n[nH]c2c1`, the cytotoxicity at 10 µM was -4.32%.
The result for `COC(=O)CNCC1(O)CCCN(Cc2cccc(F)c2F)C1=O` (stereo unspecified) reads -6.87%; that for `COc1cccc(CCC2CCCN(C(=O)c3ccc(=O)n(C)n3)C2)c1` (stereo unspecified), 4.34%.
Regarding `COc1cccn(CC(=O)N(C)CCC2CCOCC2)c1=O`, the cytotoxicity at 10 µM was -19%.
Turning to `C[C@@H]1CN(CCOCc2ccccc2)CC[C@@]1(O)C1CCC1`, the cytotoxicity at 10 µM is 1.4%.
The result for `COc1ccc2c(CN3CCN(Cc4cccc(F)c4)CC3)n[nH]c2c1` reads -1.86%.
Take `CSCC1CCN(c2nc(N)ncc2C)CC1`: the cytotoxicity at 10 µM is -5.2%.
The figure for `Cc1ccc(CN2C(=O)OCC2CO)c2ccccc12` (stereo unspecified) is -5.21%; for `COCc1cc(CNC(=O)c2cc(NC(C)=O)ccc2Cl)n[nH]1` it is 5.3%; for `O=C(COCC(F)(F)C(F)F)N1CCC(c2ncc[nH]2)CC1` it is -53.9%.
As for `COCC(=O)N1CCC2(CCCN(Cc3cc(OC)ccc3F)C2)C1` (stereo unspecified), the cytotoxicity at 10 µM is -1.62%.
The result for `COCCN1CCCC2(CCN(C(=O)c3cnc(O)cn3)C2)C1=O` (stereo unspecified) reads 0.0942%; that for `CS(=O)(=O)N[C@H]1CN(C(=O)CCc2ccco2)C[C@@H]1C1CC1`, 2.7%.
The result for `Cc1nc(NC(=O)NC2CC(=O)N(C)C2)nn1C(C)C` (stereo unspecified) reads -8.15%; that for `Cc1cc(CC(C)NC(=O)COc2ccc(F)cc2F)[nH]n1` (stereo unspecified), -49%.
The figure for `CCc1nnc(CN2CCN(c3cccc(OC)c3)C(=O)C2)o1` is 18.4%; for `CN(Cc1ccccn1)C(C(=O)O)c1ccc2c(c1)OCO2` (stereo unspecified) it is 1.16%; for `CCC(C)N(Cc1ccncc1)C(=O)CCC(=O)OC` (stereo unspecified) it is -14.5%.
`CCCn1ncc(C(=O)N(C)Cc2cc(C3CC3)[nH]n2)c1C`: the cytotoxicity at 10 µM was -4.65%.
As for `CNC(=O)c1cccc(C2CNCCN2C(C)=O)c1` (stereo unspecified), the cytotoxicity at 10 µM came to 0.384%.
`CC(C)Cc1cc(NC(=O)c2ccc(=O)[nH]n2)n(C)n1`: the cytotoxicity at 10 µM was -10.1%.
With `NC(=O)NCC1CCCCN1C(=O)c1cccc(C(F)(F)F)c1` (stereo unspecified), the cytotoxicity at 10 µM is -7.32%.
The result for `COCCCNC(=O)CN(C)C(=O)c1cc(C)ccc1O` reads -6.81%; that for `O=C(Nc1ccc(CCN2CCC(O)CC2)cc1)C1CCOCC1`, -8.08%.
The result for `CC(C)(C)c1nnc(CN2CCOC(Cn3cncn3)C2)o1` (stereo unspecified) reads -1.5%.
Take `Cc1cc(C)n(CC2CN(Cc3cscn3)CCO2)n1` (stereo unspecified): the cytotoxicity at 10 µM was -2.68%.
The figure for `CC(C)Oc1ncccc1CNC(=O)N1CCC(C(N)=O)C1` (stereo unspecified) is -6.08%; for `Cc1noc(Cl)c1CCC(=O)N1CCc2sccc2C1` it is 2.65%; for `CC(NCc1ccc(F)cc1)c1ccc(OCC(=O)NC2CC2)cc1` (stereo unspecified) it is 3.99%.
The figure for `Cc1nccc(C2(C)CCCNC2)n1` (stereo unspecified) is 9.22%; for `COc1ccc(CN2CCn3cc(CN4CCN(C)CC4)nc3C2)cc1` it is -0.00161%; for `COCCN1CCO[C@H]2CN(Cc3cc[nH]n3)C[C@H]21` it is -105%.
The figure for `COCCN1CCC2(C1)c1ccccc1S(=O)(=O)N2C` (stereo unspecified) is 11.4%; for `O=C([C@@H]1COC[C@H]2CN(C3CCCC3)C[C@H]21)N1CCCCO1` it is -1.11%.
With `Fc1cnc(N2CCCC3(CCN(Cc4ccoc4)C3)C2)nc1` (stereo unspecified), the cytotoxicity at 10 µM was -80.6%.
The result for `O=C(c1ccncc1)N1CCC2(CCCN(c3ncc(F)cn3)C2)C1` (stereo unspecified) reads -105%; that for `Cn1ncc2c(NC3CCC(N)CC3)nc(C(C)(C)C)nc21` (stereo unspecified), 8%; that for `CC(C)(C)c1ccc(OCC(=O)O)c(CN2C[C@H]3CC(O)C[C@H]3C2)c1` (stereo partly specified), 3.46%.
